Laboratory results: PMC6452895 (ChemMedChem, 2019)

What was measured:
SIRT3 = target: T1, SIRT3 (Homo sapiens, UniProt Q9NTG7); assay: In vitro SIRT3 deacetylation inhibition, H3K9-Ac peptide substrate; format: biochemical; details: read-out: SIRT3 Deacetylation IC50, with 15 min pre-incubation
T1 sequence (Q9NTG7 1-399): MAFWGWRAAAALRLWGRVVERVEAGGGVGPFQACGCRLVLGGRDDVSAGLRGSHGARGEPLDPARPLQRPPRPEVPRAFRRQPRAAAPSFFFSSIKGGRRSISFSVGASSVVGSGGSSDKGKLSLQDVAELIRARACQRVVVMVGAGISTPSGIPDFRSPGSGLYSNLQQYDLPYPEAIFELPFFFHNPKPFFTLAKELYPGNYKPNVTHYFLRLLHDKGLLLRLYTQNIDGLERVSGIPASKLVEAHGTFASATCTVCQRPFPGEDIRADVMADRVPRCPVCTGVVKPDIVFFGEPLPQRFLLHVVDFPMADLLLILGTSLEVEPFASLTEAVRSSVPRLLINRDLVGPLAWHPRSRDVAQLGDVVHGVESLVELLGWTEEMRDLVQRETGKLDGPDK
In short: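 The enzyme was pre-incubated with NAD and test compound for 15 min, then substrate was added to start the deacetylation reaction. IC50 was determined under these pre-incubation conditions.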

ASPC1 = assay: Growth inhibition; format: cell-based, human; details: ASPC1, pancreatic cancer, K-Ras G12D
In short: (§1)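 Cancer cell lines were treated with test compound for growth inhibition. Each GI50 is the average of three independent experiments, each run in duplicate.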

HCT116 = assay: Growth inhibition; format: cell-based, human; details: HCT116, colon cancer, K-Ras G13D
In short: as §1

NCI-H23 = assay: Growth inhibition; format: cell-based, human; details: NCI-H23, lung cancer, K-Ras G12C
In short: as §1

MDA-MB-231 = assay: Growth inhibition; format: cell-based, human; details: MDA-MB-231, breast cancer, K-Ras G13D
In short: as §1

HME1 = assay: Growth inhibition; format: cell-based, human; details: HME1, normal mammary epithelial cells, K-Ras WT
In short: (§2)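 GI50 determined for growth of the test compound's target cells; values averaged across three independent experiments, each run in duplicate.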

MCF10A = assay: Growth inhibition; format: cell-based, human; details: normal mammary epithelial cells, K-Ras WT
In short: as §2

- IC50 (SIRT3): > 50 µM
- GI50 (ASPC1): 24 ± 5 µM
- GI50 (HCT116): 19 ± 1 µM
- GI50 (NCI-H23): 29 ± 6 µM
- GI50 (MDA-MB-231): 13 ± 4 µM
SMILES: CCCCCCCCCCCCCC(=S)NCCCCC(NC(=O)OCc1ccccc1)C(=O)Nc1ccccc1 (stereo not shown) [TM]
- GI50 (HME1): > 50 µM
- GI50 (MCF10A): > 50 µM
